In ChEMBL document CHEMBL3861950, “Design, synthesis and evaluation of novel 19F magnetic resonance sensitive protein tyrosine phosphatase inhibitors” (Medchemcomm, 2016) one finds IC50 and Ratio IC50 data, which are given here for one compound.

The structures appear in SMILES notation.

A short description of experiment [1]: Inhibition of recombinant Mycobacterium tuberculosis PTPB using pNPP as substrate by spectrophotometric method. The essentials: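 Recombinant enzyme made in-house. Substrate pNPP in 50 mM 3,3-dimethylglutarate buffer, pH 7.0, with 1 mM EDTA and 150 mM NaCl, at 25 °C, screened in 96-well format. p-Nitrophenol product read at 405 nm. Non-enzymatic pNPP hydrolysis was corrected using a control without enzyme.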

Experiment [2] addresses T1, Tyrosine-protein phosphatase non-receptor type 11 (Homo sapiens, UniProt Q06124).
T1 sequence (Q06124 whole entry): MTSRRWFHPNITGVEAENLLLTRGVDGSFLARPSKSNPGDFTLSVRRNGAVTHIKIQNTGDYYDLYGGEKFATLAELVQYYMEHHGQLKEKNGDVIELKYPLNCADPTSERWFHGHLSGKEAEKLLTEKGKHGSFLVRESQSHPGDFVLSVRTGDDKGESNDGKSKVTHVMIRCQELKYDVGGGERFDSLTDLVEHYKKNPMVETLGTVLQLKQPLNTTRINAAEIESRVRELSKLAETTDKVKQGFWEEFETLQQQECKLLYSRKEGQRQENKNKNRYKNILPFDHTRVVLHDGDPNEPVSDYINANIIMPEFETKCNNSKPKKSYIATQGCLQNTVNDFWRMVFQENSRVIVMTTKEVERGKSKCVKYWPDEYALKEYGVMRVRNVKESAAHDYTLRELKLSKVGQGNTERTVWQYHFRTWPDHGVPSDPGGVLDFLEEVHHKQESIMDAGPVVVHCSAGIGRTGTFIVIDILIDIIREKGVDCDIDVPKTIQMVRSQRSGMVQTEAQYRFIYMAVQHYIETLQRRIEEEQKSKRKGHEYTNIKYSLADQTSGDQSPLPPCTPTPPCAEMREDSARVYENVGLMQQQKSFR
The experiment in a line: Inhibition of recombinant SHP2 (unknown origin) using pNPP as substrate by spectrophotometric method. The essentials: (§1)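 Recombinant PTP prepared in-house, assayed with pNPP substrate in 50 mM 3,3-dimethylglutarate buffer pH 7.0 containing 1 mM EDTA and 150 mM NaCl at 25 °C, in 96-well format. p-Nitrophenol product was quantified by absorbance at 405 nm. Non-enzymatic pNPP hydrolysis was corrected using a no-enzyme control.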

Experiment [3] addresses T2, Tyrosine-protein phosphatase non-receptor type 1 (Homo sapiens, UniProt P18031).
T2 sequence (P18031 whole entry): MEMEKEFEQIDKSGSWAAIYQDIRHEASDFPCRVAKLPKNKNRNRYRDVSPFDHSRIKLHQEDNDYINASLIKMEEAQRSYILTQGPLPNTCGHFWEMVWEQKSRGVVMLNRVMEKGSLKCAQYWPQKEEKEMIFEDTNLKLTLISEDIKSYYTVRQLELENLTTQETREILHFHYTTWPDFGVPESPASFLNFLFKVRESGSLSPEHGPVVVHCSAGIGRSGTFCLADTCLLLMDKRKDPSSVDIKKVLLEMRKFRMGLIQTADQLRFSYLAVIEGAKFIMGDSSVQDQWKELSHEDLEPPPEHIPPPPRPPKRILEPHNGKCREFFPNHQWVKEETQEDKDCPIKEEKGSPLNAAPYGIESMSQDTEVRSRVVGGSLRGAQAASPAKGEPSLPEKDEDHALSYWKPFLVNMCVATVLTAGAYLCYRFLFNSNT
The experiment in a line: Inhibition of recombinant PTP1B (unknown origin) using pNPP as substrate by spectrophotometric method. The essentials: as §1

Experiment [4] deals with T3, Tyrosine-protein phosphatase non-receptor type 22 (Homo sapiens, UniProt Q9Y2R2).
T3 sequence (Q9Y2R2 whole entry): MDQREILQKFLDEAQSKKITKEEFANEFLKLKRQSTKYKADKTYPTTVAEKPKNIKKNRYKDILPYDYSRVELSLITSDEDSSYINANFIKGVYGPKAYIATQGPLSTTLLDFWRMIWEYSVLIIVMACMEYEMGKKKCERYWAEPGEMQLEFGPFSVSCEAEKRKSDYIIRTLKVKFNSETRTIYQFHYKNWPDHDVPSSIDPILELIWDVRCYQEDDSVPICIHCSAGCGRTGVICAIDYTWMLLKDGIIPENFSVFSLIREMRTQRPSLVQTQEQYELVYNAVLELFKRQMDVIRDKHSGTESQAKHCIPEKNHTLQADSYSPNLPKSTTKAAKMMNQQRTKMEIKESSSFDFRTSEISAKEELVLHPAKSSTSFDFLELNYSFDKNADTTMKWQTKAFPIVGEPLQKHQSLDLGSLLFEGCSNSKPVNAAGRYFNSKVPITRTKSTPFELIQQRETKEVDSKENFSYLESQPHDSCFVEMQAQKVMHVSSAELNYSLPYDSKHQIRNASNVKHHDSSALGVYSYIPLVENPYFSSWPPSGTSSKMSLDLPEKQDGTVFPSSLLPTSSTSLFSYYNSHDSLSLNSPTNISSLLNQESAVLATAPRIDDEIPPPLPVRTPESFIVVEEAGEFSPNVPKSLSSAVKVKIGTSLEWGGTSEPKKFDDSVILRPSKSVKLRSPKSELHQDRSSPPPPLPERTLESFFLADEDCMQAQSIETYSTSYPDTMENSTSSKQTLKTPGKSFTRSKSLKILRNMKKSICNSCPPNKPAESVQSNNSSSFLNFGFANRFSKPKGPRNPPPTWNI
The experiment in a line: Inhibition of recombinant LYP (unknown origin) using pNPP as substrate by spectrophotometric method. A digest of the protocol:
as §1

The nature of experiment [5]: Selectivity ratio of IC50 for recombinant PTP1B (unknown origin) to IC50 for recombinant Mycobacterium tuberculosis PTPB.
Experiment [6] can be described thus: Selectivity ratio of IC50 for recombinant LYP (unknown origin) to IC50 for recombinant Mycobacterium tuberculosis PTPB.

With `Cc1ccc(S(=O)(=O)NNC(=O)COc2ccc3cc(C(O)(C(F)(F)F)C(F)(F)F)c(O)cc3c2)cc1`, the IC50 in experiment [1] was 2.3 µM; in experiment [2] it was 20.3 µM; in experiment [3], over 20 µM; in experiment [4] it was 15.4 µM. Also, the Ratio IC50 in experiment [5] and in experiment [6] was over 7 throughout.

A word on the IC50: it is the concentration needed to halve the response being measured.
